Published values gathered from unrelated publications.
Compare with care: the assays were run in different laboratories. In brackets after ≈: the same amount, converted by molar mass.

C=CC(c1ccc(-c2ccc(O)cc2)cc1)n1ccnc1 (stereo not drawn)  MIC50 (Mycobacterium tuberculosis variant bovis BCG; microbial growth; BCG): > 50 µM
O=C(Nc1cccc(-c2cc(C(=O)O)no2)c1)Nc1ccc(Cl)c(Cl)c1  MIC (Klebsiella pneumoniae; microbial growth, broth dilution; BAA1705): > 64 µg/mL
COc1c2ccoc2cc2oc(=O)ccc12  IC50 (RD; cell growth or viability, WST-1; 48 h): 31.8 µM
COc1ccc(C=CC(=O)c2ccc(-c3ccccc3)cc2)cc1OC  MIC (Mycobacterium tuberculosis variant bovis BCG; microbial growth; BCG; 7 days): 100 µg/mL (≈ 290 µM)
CCOC(=O)c1cc(-c2cccc(NC(=O)Nc3ccc(Cl)c(Cl)c3)c2)on1  MIC (Klebsiella pneumoniae; microbial growth, broth dilution; BAA1705): > 64 µg/mL
N#CCc1c[nH]c2ccccc12  EC50 (Cryptosporidium parvum; parasite growth; HCT-8; 24 h, intracellular): 546 µM
O=C(N/N=C1\C(=O)N(Cc2ccc(Cl)cc2)c2ccccc21)c1cc2ccccc2[nH]1  inhibition (HT-29; cell growth or viability; 30 µM): 93.7%
CC(C)CCCCCCCCCCCCCCc1cc(O)cc(O)c1  IC50 (Klebsiella pneumoniae; microbial growth; ATCC29665): > 200 µM
COc1c2c(cc3c1OCO3)[C@]13C=C[C@H](OC)C[C@@H]1[N@](C2)C[C@H]3OC(=O)c1ccc2ccccc2c1  IC50 (A2780; cell growth or viability, WST-1): > 10 µM
CC(C)CCCCCCCCCCCCc1cc(O)cc(O)c1  IC50 (Klebsiella pneumoniae; microbial growth; ATCC29665): > 200 µM
COC(=O)c1cc(-c2cccc(NC(=O)Nc3ccc(OC)cc3)c2)on1  MIC (Klebsiella pneumoniae; microbial growth, broth dilution; BAA1705): > 64 µg/mL
O=C(N/N=C1\C(=O)N(Cc2ccccc2)c2ccc(Cl)cc21)c1cc2ccccc2[nH]1  inhibition (HT-29; cell growth or viability; 30 µM): 94.3%
CC(C)C(C)CCCCCCCCCCCc1cc(O)cc(O)c1 (stereo not drawn)  IC50 (Streptococcus pneumoniae; microbial growth): 47.5 µM
COC(=O)c1cc(-c2cccc(NC(=O)Nc3ccc(C)c(Cl)c3)c2)on1  MIC (Klebsiella pneumoniae; microbial growth, broth dilution; BAA1705): > 64 µg/mL
COc1ccc2c(c1)/C(=N/NC(=O)c1cc3ccccc3[nH]1)C(=O)N2Cc1ccccc1  inhibition (HT-29; cell growth or viability; 30 µM): 94%
C[C@H]1COc2c(N3CCN(C)CC3)c(F)cc3c(=O)c(C(=O)O)cn1c23  MIC (Klebsiella pneumoniae; microbial growth, broth dilution; BAA1705): 64 µg/mL (≈ 177 µM)
Cc1ccc(CN2C(=O)/C(=N\NC(=O)c3cc4ccccc4[nH]3)c3ccccc32)cc1  inhibition (HT-29; cell growth or viability; 30 µM): 91.1%
C1CCNCC1  activity vs control (Cryptosporidium parvum; parasite growth, imaging; HCT-8; 1 mM, 24 h, intracellular): 104%
O=C(N/N=C1\C(=O)N(Cc2ccccc2)c2ccc(F)cc21)c1cc2ccccc2[nH]1  IC50 (HT-29; cell growth or viability): 3.5 µM
COC(=O)c1cc(-c2cccc(NC(=O)Nc3ccc(Cl)cc3Cl)c2)on1  MIC (Klebsiella pneumoniae; microbial growth, broth dilution; BAA1705): > 64 µg/mL
N#Cc1ccc(CN2C(=O)/C(=N\NC(=O)c3cc4ccccc4[nH]3)c3ccccc32)cc1  inhibition (HT-29; cell growth or viability; 30 µM): 81.6%
COC(=O)c1cc(-c2cccc(NC(=O)Nc3ccc(F)c(F)c3)c2)on1  MIC (Klebsiella pneumoniae; microbial growth, broth dilution; BAA1705): > 64 µg/mL
O=C(N/N=C1\C(=O)N(Cc2ccccc2)c2ccccc21)c1cc2ccccc2[nH]1  IC50 (HT-29; cell growth or viability): 6.19 µM
Cc1c(NN=C(C#N)C2=NC(=O)CS2)c(=O)n(-c2ccccc2)n1C  inhibition zone (Klebsiella pneumoniae; microbial growth, well diffusion; 100000 µg/mL): 25 mm
